Measured values published in ChEMBL document CHEMBL1122378, “Antiallergic agents. 2. N-(1H-tetrazol-5-yl)-6-phenyl-2-pyridinecarboxamides” (1983).

Tests used:
Type in all cases: functional
Rattus norvegicus [1] = experiment: Antiallergic activity against passive cutaneous anaphylaxis (PCA) in male Sprague-Dawley rats after 10.0 mg/kg oral administration;not statistically significant
In short: (§1)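 IgE antiserum raised in male Sprague-Dawley rats (ca. 200 g) by immunization with Ascaris suum extract (2 then 0.2 mg protein), bled 2 weeks after the second dose. Recipients got 0.05 mL diluted antiserum intracutaneously on the back. Blued area (product of two diameters) was read at 30 min.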

Rattus norvegicus [2] = experiment: Antiallergic activity against passive cutaneous anaphylaxis (PCA) in male Sprague-Dawley rats after 3.0 mg/kg oral administration; in short: as §1
Rattus norvegicus [3] = experiment: Inhibition of passive cutaneous anaphylaxis in male Sprague-Dawley rats following 10 mg/kg p.o. administration.; settings: route oral; in short: as §1
Rattus norvegicus [4] = experiment: Inhibition of passive cutaneous anaphylaxis in male Sprague-Dawley rats following 1 mg/kg p.o. administration; Not significant.; settings: route oral; in short: as §1
Rattus norvegicus [5] = experiment: Inhibition of passive cutaneous anaphylaxis in male Sprague-Dawley rats following 0.3 mg/kg p.o. administration; Not significant.; settings: route oral; in short: as §1
Rattus norvegicus [6] = experiment: Antiallergic activity against passive cutaneous anaphylaxis (PCA) in male Sprague-Dawley rats after 3.0 mg/kg oral administration;not statistically significant; in short: as §1
Rattus norvegicus [7] = experiment: Antiallergic activity against passive cutaneous anaphylaxis (PCA) in male Sprague-Dawley rats after 1.0 mg/kg oral administration; in short: as §1
Rattus norvegicus [8] = experiment: Antiallergic activity against passive cutaneous anaphylaxis (PCA) in male Sprague-Dawley rats after 0.3 mg/kg oral administration;p<0.1; in short: as §1
Rattus norvegicus [9] = experiment: Antiallergic activity against passive cutaneous anaphylaxis (PCA) in male Sprague-Dawley rats after 0.3 mg/kg oral administration; in short: as §1
Rattus norvegicus [10] = experiment: Antiallergic activity against passive cutaneous anaphylaxis (PCA) in male Sprague-Dawley rats after 3.0 mg/kg oral administration;p<0.1; in short: as §1

COc1cc(C(=O)Nc2nn[nH]n2)nc(-c2cc(OC)c(OC)c(OC)c2)c1
inhibition in vivo at 10 mg/kg (Rattus norvegicus [1]): 25% | inhibition in vivo at 3 mg/kg (Rattus norvegicus [2]): 0%

CC(C)c1ccc(-c2cc(Cl)cc(C(=O)Nc3nn[nH]n3)n2)cc1
inhibition in vivo at 10 mg/kg (Rattus norvegicus [3]): 90% | inhibition in vivo at 3 mg/kg (Rattus norvegicus [2]): 68% | inhibition in vivo at 1 mg/kg (Rattus norvegicus [4]): 14%

COc1cc(C(=O)Nc2nn[nH]n2)nc(-c2ccc([N+](=O)[O-])cc2)c1
inhibition in vivo at 10 mg/kg (Rattus norvegicus [1]): 6%

CCCc1cc(C(=O)Nc2nn[nH]n2)nc(-c2ccc(C)cc2)c1
inhibition in vivo at 10 mg/kg (Rattus norvegicus [3]): 84% | inhibition in vivo at 3 mg/kg (Rattus norvegicus [2]): 50%

CC(C)c1cc(C(=O)Nc2nn[nH]n2)nc(-c2ccc(N)cc2)c1
inhibition in vivo at 0.3 mg/kg (Rattus norvegicus [5]): 22% | inhibition in vivo at 1 mg/kg (Rattus norvegicus [4]): 29% | inhibition in vivo at 3 mg/kg (Rattus norvegicus [6]): 43%

COc1cc(C(=O)Nc2nn[nH]n2)nc(-c2ccc(Cl)cc2)c1
inhibition in vivo at 10 mg/kg (Rattus norvegicus [3]): 55% | inhibition in vivo at 3 mg/kg (Rattus norvegicus [6]): 12% | inhibition in vivo at 1 mg/kg (Rattus norvegicus [7]): 0%

COc1cc(-c2cccc(C(=O)Nc3nn[nH]n3)n2)cc(OC)c1OC
inhibition in vivo at 10 mg/kg (Rattus norvegicus [1]): 45% | inhibition in vivo at 3 mg/kg (Rattus norvegicus [6]): 15%

CCc1ccc(-c2cc(Cl)cc(C(=O)Nc3nn[nH]n3)n2)cc1
inhibition in vivo at 3 mg/kg (Rattus norvegicus [2]): 100% | inhibition in vivo at 1 mg/kg (Rattus norvegicus [7]): 49% | inhibition in vivo at 0.3 mg/kg (Rattus norvegicus [8]): 13%

COc1cc(C(=O)Nc2nn[nH]n2)nc(-c2ccccc2Cl)c1
inhibition in vivo at 10 mg/kg (Rattus norvegicus [1]): 17%

COc1ccc(-c2cc(Cl)cc(C(=O)Nc3nn[nH]n3)n2)cc1OC
inhibition in vivo at 1 mg/kg (Rattus norvegicus [4]): 15% | inhibition in vivo at 3 mg/kg (Rattus norvegicus [6]): 30%

CNc1ccc(-c2cccc(C(=O)Nc3nn[nH]n3)n2)cc1
inhibition in vivo at 0.3 mg/kg (Rattus norvegicus [5]): 29% | inhibition in vivo at 1 mg/kg (Rattus norvegicus [4]): 71% | inhibition in vivo at 3 mg/kg (Rattus norvegicus [6]): 83%

Cc1ccc(-c2cccc(C(=O)Nc3nn[nH]n3)n2)cc1C
inhibition in vivo at 10 mg/kg (Rattus norvegicus [3]): 39% | inhibition in vivo at 3 mg/kg (Rattus norvegicus [6]): 28%

COc1cc(C(=O)Nc2nn[nH]n2)nc(-c2ccccc2)c1
inhibition in vivo at 10 mg/kg (Rattus norvegicus [3]): 100% | inhibition in vivo at 3 mg/kg (Rattus norvegicus [2]): 97% | inhibition in vivo at 1 mg/kg (Rattus norvegicus [7]): 62%

CCCCc1cc(C(=O)Nc2nn[nH]n2)nc(-c2ccc(N)cc2)c1
inhibition in vivo at 0.3 mg/kg (Rattus norvegicus [9]): 41% | inhibition in vivo at 1 mg/kg (Rattus norvegicus [7]): 81%

CCCCc1cc(C(=O)Nc2nn[nH]n2)nc(-c2ccc(CC)cc2)c1
inhibition in vivo at 1 mg/kg (Rattus norvegicus [4]): 19% | inhibition in vivo at 3 mg/kg (Rattus norvegicus [6]): 25%

COc1cc(C(=O)Nc2nn[nH]n2)nc(-c2ccc(N(C)C)cc2)c1
inhibition in vivo at 3 mg/kg (Rattus norvegicus [2]): 100% | inhibition in vivo at 0.3 mg/kg (Rattus norvegicus [9]): 29% | inhibition in vivo at 1 mg/kg (Rattus norvegicus [7]): 64%

Cc1cc(C(=O)Nc2nn[nH]n2)nc(-c2ccccc2)c1
inhibition in vivo at 10 mg/kg (Rattus norvegicus [3]): 88% | inhibition in vivo at 3 mg/kg (Rattus norvegicus [2]): 50% | inhibition in vivo at 1 mg/kg (Rattus norvegicus [4]): 23%

CC(C)Cc1cc(C(=O)Nc2nn[nH]n2)nc(-c2ccccc2)c1
inhibition in vivo at 10 mg/kg (Rattus norvegicus [1]): 11%

CCCCc1ccc(-c2cc(CC(C)C)cc(C(=O)Nc3nn[nH]n3)n2)cc1
inhibition in vivo at 10 mg/kg (Rattus norvegicus [1]): 13% | inhibition in vivo at 3 mg/kg (Rattus norvegicus [6]): 3%

CCCc1ccc(-c2cc(Cl)cc(C(=O)Nc3nn[nH]n3)n2)cc1
inhibition in vivo at 0.3 mg/kg (Rattus norvegicus [9]): 42% | inhibition in vivo at 1 mg/kg (Rattus norvegicus [7]): 78%

COc1ccccc1-c1cccc(C(=O)Nc2nn[nH]n2)n1
inhibition in vivo at 10 mg/kg (Rattus norvegicus [3]): 0%

CCc1cc(C(=O)Nc2nn[nH]n2)nc(-c2ccccc2)c1
inhibition in vivo at 10 mg/kg (Rattus norvegicus [3]): 85% | inhibition in vivo at 3 mg/kg (Rattus norvegicus [2]): 53%

Cc1cc(C(=O)Nc2nn[nH]n2)nc(-c2ccc(N(C)C)cc2)c1
inhibition in vivo at 3 mg/kg (Rattus norvegicus [6]): 24%

Cc1ccc(-c2cc(C(C)C)cc(C(=O)Nc3nn[nH]n3)n2)cc1
inhibition in vivo at 3 mg/kg (Rattus norvegicus [10]): 42% | inhibition in vivo at 1 mg/kg (Rattus norvegicus [4]): 20%

CCCCc1ccc(-c2cc(OC)cc(C(=O)Nc3nn[nH]n3)n2)cc1
inhibition in vivo at 10 mg/kg (Rattus norvegicus [3]): 92% | inhibition in vivo at 3 mg/kg (Rattus norvegicus [2]): 61% | inhibition in vivo at 1 mg/kg (Rattus norvegicus [4]): 29%

Cc1ccc(-c2cc(C)cc(C(=O)Nc3nn[nH]n3)n2)cc1
inhibition in vivo at 3 mg/kg (Rattus norvegicus [2]): 100% | inhibition in vivo at 0.3 mg/kg (Rattus norvegicus [9]): 51% | inhibition in vivo at 1 mg/kg (Rattus norvegicus [7]): 80%

COc1cccc(-c2cc(Cl)cc(C(=O)Nc3nn[nH]n3)n2)c1
inhibition in vivo at 3 mg/kg (Rattus norvegicus [2]): 95% | inhibition in vivo at 0.3 mg/kg (Rattus norvegicus [9]): 32% | inhibition in vivo at 1 mg/kg (Rattus norvegicus [7]): 51%

COc1cc(C(=O)Nc2nn[nH]n2)nc(-c2ccccc2OC)c1
inhibition in vivo at 3 mg/kg (Rattus norvegicus [2]): 68% | inhibition in vivo at 1 mg/kg (Rattus norvegicus [4]): 41% | inhibition in vivo at 0.3 mg/kg (Rattus norvegicus [8]): 35%

CC(=O)Nc1ccc(-c2cc(C)cc(C(=O)Nc3nn[nH]n3)n2)cc1
inhibition in vivo at 3 mg/kg (Rattus norvegicus [6]): 32%

CCOc1cc(C(=O)Nc2nn[nH]n2)nc(-c2ccccc2)c1
inhibition in vivo at 3 mg/kg (Rattus norvegicus [10]): 51% | inhibition in vivo at 1 mg/kg (Rattus norvegicus [4]): 29%

Cc1cc(C(=O)Nc2nn[nH]n2)nc(-c2ccc(N)cc2)c1
inhibition in vivo at 3 mg/kg (Rattus norvegicus [2]): 100% | inhibition in vivo at 1 mg/kg (Rattus norvegicus [7]): 75% | inhibition in vivo at 0.3 mg/kg (Rattus norvegicus [8]): 54%

Nc1ccc(-c2cc(Cl)cc(C(=O)Nc3nn[nH]n3)n2)cc1
inhibition in vivo at 3 mg/kg (Rattus norvegicus [2]): 100% | inhibition in vivo at 0.3 mg/kg (Rattus norvegicus [9]): 39% | inhibition in vivo at 1 mg/kg (Rattus norvegicus [7]): 100%

CCc1ccc(-c2cc(OC)cc(C(=O)Nc3nn[nH]n3)n2)cc1
inhibition in vivo at 0.3 mg/kg (Rattus norvegicus [9]): 23% | inhibition in vivo at 1 mg/kg (Rattus norvegicus [7]): 43%

O=C(Nc1nn[nH]n1)c1cc(Cl)cc(-c2ccc([N+](=O)[O-])cc2)n1
inhibition in vivo at 10 mg/kg (Rattus norvegicus [1]): 48% | inhibition in vivo at 3 mg/kg (Rattus norvegicus [6]): 23%

CCOc1cc(C(=O)Nc2nn[nH]n2)nc(-c2ccc(N(CC)CC)cc2)c1
inhibition in vivo at 0.3 mg/kg (Rattus norvegicus [9]): 44% | inhibition in vivo at 1 mg/kg (Rattus norvegicus [7]): 66%

COc1cc(C(=O)Nc2nn[nH]n2)nc(-c2cccc(Cl)c2)c1
inhibition in vivo at 10 mg/kg (Rattus norvegicus [3]): 64% | inhibition in vivo at 3 mg/kg (Rattus norvegicus [2]): 34%

COc1cc(C(=O)Nc2nn[nH]n2)nc(-c2ccc(NC(C)=O)cc2)c1
inhibition in vivo at 10 mg/kg (Rattus norvegicus [3]): 100% | inhibition in vivo at 3 mg/kg (Rattus norvegicus [6]): 27% | inhibition in vivo at 1 mg/kg (Rattus norvegicus [7]): 0%

CCc1ccc(-c2cccc(C(=O)Nc3nn[nH]n3)n2)cc1
inhibition in vivo at 1 mg/kg (Rattus norvegicus [4]): 39% | inhibition in vivo at 0.3 mg/kg (Rattus norvegicus [8]): 14%

Cc1ccccc1-c1cc(Cl)cc(C(=O)Nc2nn[nH]n2)n1
inhibition in vivo at 10 mg/kg (Rattus norvegicus [1]): 24%

CCCCc1cc(C(=O)Nc2nn[nH]n2)nc(-c2ccccc2)c1
inhibition in vivo at 10 mg/kg (Rattus norvegicus [3]): 100% | inhibition in vivo at 3 mg/kg (Rattus norvegicus [2]): 71% | inhibition in vivo at 1 mg/kg (Rattus norvegicus [7]): 56%

COc1ccc(-c2cc(Cl)cc(C(=O)Nc3nn[nH]n3)n2)cc1
inhibition in vivo at 3 mg/kg (Rattus norvegicus [2]): 100% | inhibition in vivo at 0.3 mg/kg (Rattus norvegicus [9]): 40% | inhibition in vivo at 1 mg/kg (Rattus norvegicus [7]): 43%

CCCCc1cc(C(=O)Nc2nn[nH]n2)nc(-c2cccc(C)c2)c1
inhibition in vivo at 10 mg/kg (Rattus norvegicus [3]): 100% | inhibition in vivo at 3 mg/kg (Rattus norvegicus [2]): 82% | inhibition in vivo at 1 mg/kg (Rattus norvegicus [7]): 36%
